Measured values taken from ChEMBL document CHEMBL3259728, “Design, synthesis and biological evaluation of some novel substituted quinazolines as antitumor agents” (2014).

Assays:
Assay type in all cases: functional
[1] = tested on: SK-MEL-28; test: Growth inhibition of human SK-MEL-28 cells at 10 uM after 48 hrs by SRB assay; details: SK-MEL-28, 48 h, read-out: GI
In short: (§1)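 NCI-60 primary one-dose screen run at the US NCI, with human tumour lines from nine cancer types. Compound added once at 10^-5 M, followed by 48 h incubation. End point was sulforhodamine B protein staining read spectrophotometrically. Result given as percent growth of treated cells against untreated controls, reported as % growth inhibition.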

[2] = tested on: NCI-H522; test: Growth inhibition of human NCI-H522 cells at 10 uM after 48 hrs by SRB assay; details: NCI-H522, 48 h, read-out: GI; in short: as §1
[3] = tested on: COLO 205; test: Growth inhibition of human COLO205 cells at 10 uM after 48 hrs by SRB assay; details: COLO 205, 48 h, read-out: GI
In short: (§2)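 NCI primary one-dose screen. A single concentration of 10^-5 M was added to the cell culture, followed by 48 h incubation and an SRB protein-dye endpoint read spectrophotometrically. Results are growth percentage relative to untreated control cells, reported as % growth inhibition.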

[4] = Growth inhibition of human HOP92 cells at 10 uM after 48 hrs by SRB assay; details: HOP-92, 48 h, read-out: GI; in short: as §1
[5] = Growth inhibition of human OVCAR8 cells at 10 uM after 48 hrs by SRB assay; details: OVCAR-8, 48 h, read-out: GI; in short: as §1
[6] = Growth inhibition of human Hs578T cells at 10 uM after 48 hrs by SRB assay; details: Hs-578T, read-out: GI; in short: as §1
[7] = tested on: KM12; test: Growth inhibition of human KM12 cells at 10 uM after 48 hrs by SRB assay; details: KM12, 48 h, read-out: GI; in short: as §1
[8] = Growth inhibition of human HCT15 cells at 10 uM after 48 hrs by SRB assay; details: HCT-15, 48 h, read-out: GI; in short: as §1
[9] = tested on: MCF7; test: Growth inhibition of human MCF7 cells at 10 uM after 48 hrs by SRB assay; details: MCF7, 48 h, read-out: GI; in short: as §1
[10] = tested on: MDA-MB-435; test: Growth inhibition of human MDA-MB-435 cells at 10 uM after 48 hrs by SRB assay; details: MDA-MB-435, 48 h, read-out: GI; in short: as §1
[11] = tested on: HCT-116; test: Growth inhibition of human HCT116 cells at 10 uM after 48 hrs by SRB assay; details: HCT-116, 48 h, read-out: GI; in short: as §1
[12] = tested on: DU-145; test: Growth inhibition of human DU145 cells at 10 uM after 48 hrs by SRB assay; details: DU-145, 48 h, read-out: GI; in short: as §1
[13] = tested on: TK-10; test: Growth inhibition of human TK10 cells at 10 uM after 48 hrs by SRB assay; details: TK-10, 48 h, read-out: GI; in short: as §1
[14] = tested on: SW-620; test: Growth inhibition of human SW620 cells at 10 uM after 48 hrs by SRB assay; details: SW-620, 48 h, read-out: GI; in short: as §1
[15] = tested on: ACHN; test: Growth inhibition of human ACHN cells at 10 uM after 48 hrs by SRB assay; details: read-out: GI; in short: as §2
[16] = tested on: HOP-62; test: Growth inhibition of human HOP62 cells at 10 uM after 48 hrs by SRB assay; details: HOP-62, 48 h, read-out: GI; in short: as §1
[17] = tested on: HT-29; test: Growth inhibition of human HT-29 cells at 10 uM after 48 hrs by SRB assay; details: HT-29, 48 h, read-out: GI; in short: as §1
[18] = tested on: CAKI-1; test: Growth inhibition of human CAKI-1 cells at 10 uM after 48 hrs by SRB assay; details: CAKI-1, 48 h, read-out: GI; in short: as §2
[19] = tested on: T47D; test: Growth inhibition of human T47D cells at 10 uM after 48 hrs by SRB assay; details: read-out: GI; in short: as §1
[20] = tested on: SNB-75; test: Growth inhibition of human SNB75 cells at 10 uM after 48 hrs by SRB assay; details: SNB-75, 48 h, read-out: GI; in short: as §1
[21] = Growth inhibition of human OVCAR3 cells at 10 uM after 48 hrs by SRB assay; details: OVCAR-3, 48 h, read-out: GI; in short: as §1
[22] = tested on: SN12C; test: Growth inhibition of human SN12C cells at 10 uM after 48 hrs by SRB assay; details: read-out: GI; in short: as §1
[23] = tested on: NCI-H23; test: Growth inhibition of human NCI-H23 cells at 10 uM after 48 hrs by SRB assay; details: NCI-H23, 48 h, read-out: GI; in short: as §1
[24] = tested on: 786-0; test: Growth inhibition of human 786-0 cells at 10 uM after 48 hrs by SRB assay; details: 786-0, 48 h, read-out: GI; in short: as §2
[25] = tested on: SF-268; test: Growth inhibition of human SF268 cells at 10 uM after 48 hrs by SRB assay; details: SF-268, 48 h, read-out: GI; in short: as §1
[26] = tested on: SK-MEL-2; test: Growth inhibition of human SK-MEL-2 cells at 10 uM after 48 hrs by SRB assay; details: SK-MEL-2, 48 h, read-out: GI; in short: as §1
[27] = Growth inhibition of human OVCAR5 cells at 10 uM after 48 hrs by SRB assay; details: OVCAR-5, 48 h, read-out: GI; in short: as §1
[28] = tested on: A498; test: Growth inhibition of human A498 cells at 10 uM after 48 hrs by SRB assay; details: A498, 48 h, read-out: GI; in short: as §2
[29] = tested on: PC-3; test: Growth inhibition of human PC3 cells at 10 uM after 48 hrs by SRB assay; details: PC-3, 48 h, read-out: GI; in short: as §1
[30] = tested on: U-251; test: Growth inhibition of human U251 cells at 10 uM after 48 hrs by SRB assay; details: U-251, 48 h, read-out: GI; in short: as §1
[31] = Growth inhibition of human NCI-ADR-RES cells at 10 uM after 48 hrs by SRB assay; details: read-out: GI; in short: as §1
[32] = tested on: NCI-H460; test: Growth inhibition of human NCI-H460 cells at 10 uM after 48 hrs by SRB assay; details: NCI-H460, 48 h, read-out: GI; in short: as §1
[33] = Growth inhibition of human UO31 cells at 10 uM after 48 hrs by SRB assay; details: UO-31, 48 h, read-out: GI; in short: as §1
[34] = tested on: Malme-3M; test: Growth inhibition of human MALME-3M cells at 10 uM after 48 hrs by SRB assay; details: read-out: GI; in short: as §1
[35] = tested on: M14; test: Growth inhibition of human M14 cells at 10 uM after 48 hrs by SRB assay; details: M14, 48 h, read-out: GI; in short: as §1
[36] = Growth inhibition of human BT549 cells at 10 uM after 48 hrs by SRB assay; details: BT-549, 48 h, read-out: GI; in short: as §2

Measured: inhibition of growth at 10 µM

Cc1ccc(C(=O)Nc2ccc(Cl)cc2C(=O)Nc2ccccc2)cc1
28%: [20]
15%: [29]
12%: [34]
14%: [27] | [30]
29%: [16]
18%: [18]
11%: [8] | [9] | [10]
17%: [15]
21%: [2]
20%: [19]
< 10%: all other assays above
